Biological target: T1, Hormone-sensitive lipase (Rattus norvegicus, UniProt P15304)
T1 sequence (P15304 whole entry): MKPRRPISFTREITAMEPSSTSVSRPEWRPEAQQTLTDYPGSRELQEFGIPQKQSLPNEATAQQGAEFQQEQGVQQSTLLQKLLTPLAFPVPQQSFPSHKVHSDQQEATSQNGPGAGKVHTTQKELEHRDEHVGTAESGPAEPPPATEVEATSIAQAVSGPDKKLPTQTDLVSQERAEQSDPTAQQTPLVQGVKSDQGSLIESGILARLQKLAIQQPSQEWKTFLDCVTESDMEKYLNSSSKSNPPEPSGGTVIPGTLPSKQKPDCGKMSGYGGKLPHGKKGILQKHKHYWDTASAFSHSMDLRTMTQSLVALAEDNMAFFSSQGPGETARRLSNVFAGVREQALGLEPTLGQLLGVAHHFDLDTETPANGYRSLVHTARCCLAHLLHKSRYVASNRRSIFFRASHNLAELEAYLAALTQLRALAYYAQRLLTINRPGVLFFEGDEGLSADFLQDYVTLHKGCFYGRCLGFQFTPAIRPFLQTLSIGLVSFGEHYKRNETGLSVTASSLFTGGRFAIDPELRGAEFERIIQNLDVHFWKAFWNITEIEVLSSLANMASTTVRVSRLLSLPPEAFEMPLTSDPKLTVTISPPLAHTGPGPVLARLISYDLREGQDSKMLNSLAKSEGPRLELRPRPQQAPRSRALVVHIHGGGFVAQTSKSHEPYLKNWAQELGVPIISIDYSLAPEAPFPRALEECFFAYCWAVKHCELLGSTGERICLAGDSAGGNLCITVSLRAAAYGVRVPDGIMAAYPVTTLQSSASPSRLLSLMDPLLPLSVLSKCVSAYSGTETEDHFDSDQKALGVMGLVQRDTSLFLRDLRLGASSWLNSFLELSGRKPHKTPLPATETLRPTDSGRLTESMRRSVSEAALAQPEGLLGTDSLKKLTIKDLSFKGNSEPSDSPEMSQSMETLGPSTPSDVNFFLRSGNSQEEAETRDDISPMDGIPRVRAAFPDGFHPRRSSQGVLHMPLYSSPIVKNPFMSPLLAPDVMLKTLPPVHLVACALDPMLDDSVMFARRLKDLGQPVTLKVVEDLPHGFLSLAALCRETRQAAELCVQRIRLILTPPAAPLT
Assay: Inhibition of HSL in Wistar rat isolated fat cells by spectrophotometric assay

Row | Compound | IC50
1 | COc1ccc(C(=O)c2ccccc2)c(O)c1 [OXYBENZONE] | 3.25 µM
2 | O=C(OCc1ccccc1)c1ccccc1 [BENZYL BENZOATE] | 1.1 µM
3 | CCCCOc1ccc(Oc2ccc(C(F)(F)F)cc2[N+](=O)[O-])cc1 | 0.21 µM
4 | COc1cccc(CSC(C(=O)O)c2ccccc2)c1 (stereo unspecified) | 0.51 µM
5 | COC(=O)c1nnn(CCc2c[nH]c3ccccc23)c1C(=O)OC | 5 µM
6 | O=C(N1CCCCC1)n1nc(-c2ccc(Cl)cc2)nc1SCC1CC1 | 0.00353 µM
7 | Cc1c(C(C)C)c(=O)on1C(=O)N1CCCCCC1 | 0.062 µM
8 | Cc1c(C(C)C)c(=O)on1C(=O)N1CCN(c2ccccc2Cl)CC1 | 0.03 µM
9 | Cc1c(C(C)C)c(=O)on1C(=O)N(C)Cc1ccc(F)cc1 | 0.111 µM
10 | CCOCCc1c(C)n(C(=O)N2CCC(C)CC2)oc1=O | 0.003 µM
11 | Cc1c(C(C)C)c(=O)on1C(=O)NC(C)(C)C | > 1 µM
12 | Cc1c(C2CCCCC2)c(=O)on1C(=O)N1CCCCC1 | 0.011 µM
13 | CCSc1nc(-c2ccc(OC)cc2)nn1C(=O)N1CCOCC1 | 0.159 µM
14 | Cc1c(C(C)C)c(=O)on1C(=O)N1CC(C)CCC1C (stereo unspecified) | 0.46 µM
15 | O=C(N1CCOCC1)n1nc(-c2ccc(Cl)cc2)nc1SCC(F)(F)F | 0.159 µM
16 | Cc1c(C(C)C)c(=O)on1C(=O)N(C)C1CCCCC1 | 0.009 µM
17 | Cc1c(C(C)C)c(=O)on1C(=O)N(C)c1ccccc1 | 0.007 µM

Row | Compound | IC50
18 | Cc1c(C(C)C)c(=O)on1C(=O)N(C)c1ccccn1 | 0.24 µM
19 | CSc1nc(-c2ccc(Cl)cc2)nn1C(=O)N(C)c1ccccc1 | 0.00282 µM
20 | COC(=O)c1cc(Oc2ccc(Cl)cc2Cl)ccc1[N+](=O)[O-] [BIFENOX] | 0.43 µM
21 | Cc1c(CC(C)C)c(=O)on1C(=O)N1CCC(c2ccccc2)CC1 | 0.01 µM
22 | Cc1c(C(C)C)c(=O)on1C(=O)N1CCC(c2ccccc2)CC1 | 0.012 µM
23 | Cc1c(C(C)C)c(=O)on1C(=O)N1CCN(C)CC1 | 0.314 µM
24 | Cc1c(C(C)C)c(=O)on1C(=O)N1CCCc2ccccc21 | 0.06 µM
25 | Cc1c(C(C)C)c(=O)on1C(=O)N1CCC[C@H](C)C1 | 0.003 µM
26 | COCCc1c(C)n(C(=O)N2CCC(c3ccccc3)CC2)oc1=O | 0.011 µM
27 | Cc1c(S(=O)(=O)c2ccc(Cl)cc2)c(=O)on1C(=O)N1CCCCC1 | 0.035 µM
28 | CCSCc1ccccc1OC(=O)NC [ETHIOFENCARB] | 0.37 µM
29 | Cc1c(C(C)C)c(=O)on1C(=O)N1CCOCC1 | 0.052 µM
30 | Cc1ccc(-c2nc(SCc3ccccc3)[nH]c(=O)c2CCO)cc1 | 2.98 µM
31 | Cc1c(C(C)C)c(=O)on1C(=O)N1CCc2ccccc21 | > 1 µM
32 | CCc1c(C)n(C(=O)N2CCCCC2)oc1=O | 0.018 µM
33 | Cc1c(C)n(C(=O)N2CCCCC2)oc1=O | 0.013 µM
34 | O=C(N1CCCCC1)n1nc(-c2ccc(Cl)cc2)nc1SCC(F)(F)F | 0.00706 µM

Biological target: T2, Hormone-sensitive lipase (Rattus norvegicus) (UniProt P15304)
T2 sequence (whole entry): T1 sequence (P15304 whole entry)
Assay: Inhibition of HSL in Wistar rat isolated fat cells at 1 uM by spectrophotometric assay
Summary of the method: (§1)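 HSL extract from male Wistar rat epididymal fat cells (collagenase-isolated, homogenized in Tris-HCl pH 7.0/sucrose, ether-extracted supernatant). Enzyme preincubated with compound 30 min at 37 °C, then p-nitrophenyl butyrate added at 10 µM in phosphate buffer pH 7.25 with dithioerythritol; DMSO ≤1.0%. A400 read at 1, 3, 6 min at 37 °C; residual activity versus no-compound control; mean of ≥3 measurements.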

Row | Compound | inhibition
35 | CC(C)[C@H](C(=O)O[C@H](C#N)c1cccc(Oc2ccccc2)c1)c1ccc(Cl)cc1 | 33%
36 | Cc1ccc(S(=O)(=O)Nc2cccc3cc(Cl)ccc23)cc1 | 15%
37 | CCOc1ccc([Si](C)(C)CCCc2ccc(F)c(Oc3ccccc3)c2)cc1 | 6%
38 | O=c1c(O)c(-c2ccccc2)oc2ccccc12 | 23%
39 | O=C(/C=C/c1ccccc1)OCCc1ccccc1 | 12%
40 | O=C(COC(=O)c1ccccc1)c1ccccc1 | 9%
41 | Cc1ccc(-c2nc(SCc3ccccc3)nc(O)c2CCO)cc1 | 45%
42 | CC(=O)Oc1cc(OCCCc2ccc(F)cc2)cc2c1-c1ccccc1CC2 | 24%
43 | CCCCOc1ccc(Oc2ccc(C(F)(F)F)cc2[N+](=O)[O-])cc1 | 64%
44 | COc1cccc(CSC(C(=O)O)c2ccccc2)c1 (stereo unspecified) | 67%
45 | CC(C)C(C(=O)OC(C#N)c1cccc(Oc2ccccc2)c1)c1ccc(Cl)cc1 (stereo unspecified) | 37%
46 | CCOC(=O)c1nc2ccccc2nc1NCc1ccc(OC)cc1 | 27%
47 | O=C(O)/C(=N\OCc1ccccc1)c1ccccc1 | 21%
48 | CC1(C)C(C(=O)OC(C#N)c2cccc(Oc3ccccc3)c2)C1(C)C (stereo unspecified) | 35%
49 | COC(=O)c1cc(Oc2ccc(Cl)cc2Cl)ccc1[N+](=O)[O-] [BIFENOX] | 60%

Biological target: T2, Hormone-sensitive lipase (Rattus norvegicus)
Assay: Inhibition of HSL in Wistar rat isolated fat cells at 10 uM by spectrophotometric assay
Summary of the method: as §1

Row | Compound | inhibition
50 | COc1ccc(C(=O)c2ccccc2)c(O)c1 [OXYBENZONE] | 44%
51 | O=C(NC(Cc1ccccc1)C(=O)O)C(=O)c1c[nH]c2ccc(Cl)cc12 (stereo unspecified) | 26%
52 | COc1ccc(Br)c(C(=O)O)c1OS(=O)(=O)c1ccc(C)cc1 | 30%
53 | O=C(CC(=O)c1ccccc1)c1ccccc1 | 28%
54 | COC(=O)Cc1nc2ccc(OC)cc2nc1O | 15%
55 | O=C(OCc1ccccc1)c1ccccc1 [BENZYL BENZOATE] | 66%
56 | COc1ccc(Cc2ccc3nc(O)cc(C)c3c2)cc1S(=O)(=O)O | 24%
57 | COc1ccc2cc([C@H](C)C(=O)O)ccc2c1 | 64%
58 | COC(=O)C1Oc2ccc(Cl)cc2C1=O (stereo unspecified) | 3%
59 | CC(C)=NNc1ccnc(SCc2ccccc2)n1 | 2%
60 | O=S(=O)(Oc1ccc(Cl)cc1)c1ccc(Cl)cc1 | 26%
61 | CCC(CCC#N)C(=O)c1ccc(C)o1 (stereo unspecified) | 14%
62 | COC1=CC(=O)OC(c2ccco2)C1 (stereo unspecified) | 12%
63 | COC1=CC(=O)OC(C)(c2ccccc2)C1 (stereo unspecified) | 24%
64 | O=C(/C(=N/c1ccccc1)NO)c1ccccc1 | 23%
65 | COc1ccc(C(O)c2cc3ccccc3n2S(=O)(=O)c2ccccc2)cc1 (stereo unspecified) | 29%
66 | COC(=O)c1nnn(CCc2c[nH]c3ccccc23)c1C(=O)OC | 52%
67 | Cc1ncc(COCc2ccccc2)c(CO)c1OCc1ccccc1 | 31%
68 | COC(=O)c1ccc(C)c(NS(=O)(=O)c2ccc3c(c2)c(=O)sn3C)c1 | 24%
69 | CCOC(=O)c1c(C)c2c(n1C)CC/C(=C\N1CCCCC1)C2=O | 10%
70 | COc1cc(CNC(=O)CCCC/C=C/C(C)C)ccc1O | 33%
71 | CCSCc1ccccc1OC(=O)NC [ETHIOFENCARB] | 52%

Source: ChEMBL document CHEMBL1140143, “Combining ligand-based pharmacophore modeling, quantitative structure-activity relationship analysis and in silico screening for the discovery of new potent hormone sensitive lipase inhibitors” (J Med Chem, 2008)
